Data: ChEMBL document CHEMBL1177709, “Molecular switch controlling the binding of anionic bile acid conjugates to human apical sodium-dependent bile acid transporter” (J Med Chem, 2010)
pKi: −log10 of the molar value.

Molecular target: T1, Ileal sodium/bile acid cotransporter (Homo sapiens, UniProt Q12908)
T1 sequence (Q12908 whole entry): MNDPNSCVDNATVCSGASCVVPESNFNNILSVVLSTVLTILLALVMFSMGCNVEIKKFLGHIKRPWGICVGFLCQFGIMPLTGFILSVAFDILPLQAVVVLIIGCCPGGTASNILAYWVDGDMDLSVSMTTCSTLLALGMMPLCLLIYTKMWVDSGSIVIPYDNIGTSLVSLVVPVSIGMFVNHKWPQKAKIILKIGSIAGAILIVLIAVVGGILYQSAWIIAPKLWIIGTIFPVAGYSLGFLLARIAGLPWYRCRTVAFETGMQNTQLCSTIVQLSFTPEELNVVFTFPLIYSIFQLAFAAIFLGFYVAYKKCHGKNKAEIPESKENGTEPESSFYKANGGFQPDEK
Test: Inhibition of human ASBT expressed in MDCK cells assessed as inhibition of [3H]taurocholic acid uptake after 10 mins by liquid scintillation counting
Format: cell-based
Summary of the method: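 Stably transfected hASBT-MDCK cells grown in DMEM with 10% FBS, penicillin/streptomycin and 1 mg/mL geneticin, seeded at 1.5 million/well, induced with 10mM sodium butyrate for 12-17 h before study on day 4. Cells washed with chilled sodium-free buffer, lysed in NaOH, neutralized, counted.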

Structure (SMILES)	pKi
COc1ccc(NC(=O)CC[C@H](NC(=O)CC[C@@H](C)[C@H]2CC[C@H]3[C@@H]4[C@H](O)C[C@H]5C[C@H](O)CC[C@]5(C)[C@H]4CC[C@]23C)C(=O)O)cc1	5.22
C[C@H](CCC(=O)N[C@@H](CCC(=O)Nc1ccccc1C(C)(C)C)C(=O)O)[C@H]1CC[C@H]2[C@@H]3[C@H](O)C[C@H]4C[C@H](O)CC[C@]4(C)[C@H]3CC[C@]12C	5.41
CC(CCC(=O)NC(CCC(=O)Nc1cccc(NC(=O)OC(C)(C)C)c1)C(=O)O)C1CCC2C3C(O)CC4CC(O)CCC4(C)C3CCC12C (centres undefined)	5.19
COc1cccc(NC(=O)CC[C@H](NC(=O)CC[C@@H](C)[C@H]2CC[C@H]3[C@@H]4[C@H](O)C[C@H]5C[C@H](O)CC[C@]5(C)[C@H]4CC[C@]23C)C(=O)O)c1	5.37
C[C@H](CCC(=O)N[C@@H](CCC(=O)NCc1ccc(C(=O)O)cc1)C(=O)O)[C@H]1CC[C@H]2[C@@H]3[C@H](O)C[C@H]4C[C@H](O)CC[C@]4(C)[C@H]3CC[C@]12C	4.39
CCOC(=O)c1ccccc1NC(=O)CCC(NC(=O)CCC(C)C1CCC2C3C(O)CC4CC(O)CCC4(C)C3CCC12C)C(=O)O (centres undefined)	5.94
C[C@H](CCC(=O)N[C@@H](CCC(=O)Nc1cccc(C(C)(C)C)c1)C(=O)O)[C@H]1CC[C@H]2[C@@H]3[C@H](O)C[C@H]4C[C@H](O)CC[C@]4(C)[C@H]3CC[C@]12C	6.23
C[C@H](CCC(=O)N[C@@H](CCC(=O)Nc1ccc(Cl)cc1)C(=O)O)[C@H]1CC[C@H]2[C@@H]3[C@H](O)C[C@H]4C[C@H](O)CC[C@]4(C)[C@H]3CC[C@]12C	5.72
COC(=O)c1ccc(NC(=O)CC[C@H](NC(=O)CC[C@@H](C)[C@H]2CC[C@H]3[C@@H]4[C@H](O)C[C@H]5C[C@H](O)CC[C@]5(C)[C@H]4CC[C@]23C)C(=O)O)cc1	5.39
C[C@H](CCC(=O)N[C@@H](CCC(=O)Nc1cccc(C(=O)O)c1)C(=O)OOCc1ccccc1)[C@H]1CC[C@H]2[C@@H]3[C@H](O)C[C@H]4C[C@H](O)CC[C@]4(C)[C@H]3CC[C@]12C	5.65
C[C@H](CCC(=O)N[C@@H](CCC(=O)Nc1cccc(N)c1)C(=O)O)[C@H]1CC[C@H]2[C@@H]3[C@H](O)C[C@H]4C[C@H](O)CC[C@]4(C)[C@H]3CC[C@]12C	4.79
C[C@H](CCC(=O)N[C@@H](CCC(=O)Nc1cccc(C(=O)O)c1)C(=O)O)[C@H]1CC[C@H]2[C@@H]3[C@H](O)C[C@H]4C[C@H](O)CC[C@]4(C)[C@H]3CC[C@]12C	4.44
COC(=O)c1ccccc1NC(=O)CC[C@H](NC(=O)CC[C@@H](C)[C@H]1CC[C@H]2[C@@H]3[C@H](O)C[C@H]4C[C@H](O)CC[C@]4(C)[C@H]3CC[C@]12C)C(=O)O	5.64
CCOC(=O)c1ccc(NC(=O)CCC(NC(=O)CCC(C)C2CCC3C4C(O)CC5CC(O)CCC5(C)C4CCC23C)C(=O)O)cc1 (centres undefined)	5.29
C[C@H](CCC(=O)N[C@@H](CCC(=O)Nc1ccccc1C(=O)O)C(=O)O)[C@H]1CC[C@H]2[C@@H]3[C@H](O)C[C@H]4C[C@H](O)CC[C@]4(C)[C@H]3CC[C@]12C	4.39
C[C@H](CCC(=O)N[C@@H](CCC(=O)NCc1cccc(C(=O)O)c1)C(=O)O)[C@H]1CC[C@H]2[C@@H]3[C@H](O)C[C@H]4C[C@H](O)CC[C@]4(C)[C@H]3CC[C@]12C	3.90
C[C@H](CCC(=O)N[C@@H](CCC(=O)Nc1ccccc1N)C(=O)O)[C@H]1CC[C@H]2[C@@H]3[C@H](O)C[C@H]4C[C@H](O)CC[C@]4(C)[C@H]3CC[C@]12C	5.58

Continued, values first:

pKi	Structure (SMILES)
5.50	C[C@H](CCC(=O)N[C@@H](CCC(=O)Nc1ccc(F)cc1F)C(=O)O)[C@H]1CC[C@H]2[C@@H]3[C@H](O)C[C@H]4C[C@H](O)CC[C@]4(C)[C@H]3CC[C@]12C
5.64	C[C@H](CCC(=O)N[C@@H](CCC(=O)Nc1ccccc1F)C(=O)O)[C@H]1CC[C@H]2[C@@H]3[C@H](O)C[C@H]4C[C@H](O)CC[C@]4(C)[C@H]3CC[C@]12C
5.09	Cc1cccc(C)c1NC(=O)CC[C@H](NC(=O)CC[C@@H](C)[C@H]1CC[C@H]2[C@@H]3[C@H](O)C[C@H]4C[C@H](O)CC[C@]4(C)[C@H]3CC[C@]12C)C(=O)O
5.41	COc1ccccc1NC(=O)CC[C@H](NC(=O)CC[C@@H](C)[C@H]1CC[C@H]2[C@@H]3[C@H](O)C[C@H]4C[C@H](O)CC[C@]4(C)[C@H]3CC[C@]12C)C(=O)O
4.80	C[C@H](CCC(=O)N[C@@H](CCC(=O)Nc1ccc(N)cc1)C(=O)O)[C@H]1CC[C@H]2[C@@H]3[C@H](O)C[C@H]4C[C@H](O)CC[C@]4(C)[C@H]3CC[C@]12C
6.56	C[C@H](CCC(=O)N[C@@H](CCC(=O)Nc1ccc(C(C)(C)C)cc1)C(=O)O)[C@H]1CC[C@H]2[C@@H]3[C@H](O)C[C@H]4C[C@H](O)CC[C@]4(C)[C@H]3CC[C@]12C
3.97	C[C@H](CCC(=O)N[C@@H](CCC(=O)Nc1ccc(C(=O)O)cc1)C(=O)O)[C@H]1CC[C@H]2[C@@H]3[C@H](O)C[C@H]4C[C@H](O)CC[C@]4(C)[C@H]3CC[C@]12C
5.49	Cc1ccc(NC(=O)CC[C@H](NC(=O)CC[C@@H](C)[C@H]2CC[C@H]3[C@@H]4[C@H](O)C[C@H]5C[C@H](O)CC[C@]5(C)[C@H]4CC[C@]23C)C(=O)O)cc1
5.69	C[C@H](CCC(=O)N[C@@H](CCC(=O)Nc1ccc(C(F)(F)F)cc1)C(=O)O)[C@H]1CC[C@H]2[C@@H]3[C@H](O)C[C@H]4C[C@H](O)CC[C@]4(C)[C@H]3CC[C@]12C
5.28	CC(CCC(=O)NC(CCC(=O)Nc1ccc(NC(=O)OC(C)(C)C)cc1)C(=O)O)C1CCC2C3C(O)CC4CC(O)CCC4(C)C3CCC12C (centres undefined)
5.90	C[C@H](CCC(=O)N[C@@H](CCC(=O)Nc1cccc(F)c1)C(=O)O)[C@H]1CC[C@H]2[C@@H]3[C@H](O)C[C@H]4C[C@H](O)CC[C@]4(C)[C@H]3CC[C@]12C
5.52	C[C@H](CCC(=O)N[C@@H](CCC(=O)Nc1ccc(F)cc1)C(=O)O)[C@H]1CC[C@H]2[C@@H]3[C@H](O)C[C@H]4C[C@H](O)CC[C@]4(C)[C@H]3CC[C@]12C
5.28	COc1cc(NC(=O)CC[C@H](NC(=O)CC[C@@H](C)[C@H]2CC[C@H]3[C@@H]4[C@H](O)C[C@H]5C[C@H](O)CC[C@]5(C)[C@H]4CC[C@]23C)C(=O)O)cc(OC)c1
5.58	Cc1ccccc1NC(=O)CC[C@H](NC(=O)CC[C@@H](C)[C@H]1CC[C@H]2[C@@H]3[C@H](O)C[C@H]4C[C@H](O)CC[C@]4(C)[C@H]3CC[C@]12C)C(=O)O
5.12	COC(=O)c1cccc(NC(=O)CC[C@H](NC(=O)CC[C@@H](C)[C@H]2CC[C@H]3[C@@H]4[C@H](O)C[C@H]5C[C@H](O)CC[C@]5(C)[C@H]4CC[C@]23C)C(=O)O)c1
6.05	Cc1cccc(NC(=O)CC[C@H](NC(=O)CC[C@@H](C)[C@H]2CC[C@H]3[C@@H]4[C@H](O)C[C@H]5C[C@H](O)CC[C@]5(C)[C@H]4CC[C@]23C)C(=O)O)c1
5.37	Cc1cccc(NC(=O)CC[C@H](NC(=O)CC[C@@H](C)[C@H]2CC[C@H]3[C@@H]4[C@H](O)C[C@H]5C[C@H](O)CC[C@]5(C)[C@H]4CC[C@]23C)C(=O)O)c1C
